Experimental data reported in ChEMBL document CHEMBL4024748, “Development of Potent Type I Protein Arginine Methyltransferase (PRMT) Inhibitors of Leukemia Cell Proliferation” (J Med Chem, 2017).
The source made the active and inactive calls. The rule behind the calls is not given here.

How the values were obtained:
MV4-11 [1] = assay: Downregulation of HOXA10 mRNA levels in human MV4-11 cells by qRT-PCR analysis; assay type: functional, cell-based
Outline: (§1)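 MV4-11 cells treated with compound. mRNA measured by SYBR Green qRT-PCR with B2M as internal control. Fold change from ΔΔCt. Samples run in triplicate, mean ± SD.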

[2] = molecular target: Protein arginine N-methyltransferase 1 (Rattus norvegicus) (UniProt Q63009); assay: Non-competitive inhibition of rat His-tagged PRMT1 (11 to 353 residues) expressed in Escherichia coli BL21(DE3) in presence of varying concentrations of biotinylated H4 peptide (1 to 21 residues) substrate and fixed [3H]SAM concentration
Sequence of Protein arginine N-methyltransferase 1 (Rattus norvegicus) (Q63009 whole entry, looked up, the tested form may be a part): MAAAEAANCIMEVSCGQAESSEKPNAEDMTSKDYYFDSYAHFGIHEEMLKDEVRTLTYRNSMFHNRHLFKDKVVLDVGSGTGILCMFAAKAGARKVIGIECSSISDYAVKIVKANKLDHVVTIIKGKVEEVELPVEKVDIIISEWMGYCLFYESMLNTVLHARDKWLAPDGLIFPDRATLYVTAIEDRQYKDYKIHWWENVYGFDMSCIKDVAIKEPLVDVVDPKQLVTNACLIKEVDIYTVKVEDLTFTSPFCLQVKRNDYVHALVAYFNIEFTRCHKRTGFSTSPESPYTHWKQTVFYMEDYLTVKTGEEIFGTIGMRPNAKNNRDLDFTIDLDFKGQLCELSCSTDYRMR
Outline: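 Kinetic mode-of-action study using the radiolabel method with His6-rPRMT1(11–353). IC50 measured at varied peptide substrate or varied SAM concentrations, with the other component fixed. 15 min enzyme–compound preincubation, then 60 min reaction at RT with [3H]-SAM, Flashplate capture and Microbeta counting.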

[3] = molecular target: Protein arginine N-methyltransferase 3 (Homo sapiens, UniProt O60678); assay: Inhibition of PRMT3 (unknown origin) incubated for 15 mins followed by substrate addition measured after 60 mins by AlphaLisa method
Sequence of Protein arginine N-methyltransferase 3 (O60678 whole entry): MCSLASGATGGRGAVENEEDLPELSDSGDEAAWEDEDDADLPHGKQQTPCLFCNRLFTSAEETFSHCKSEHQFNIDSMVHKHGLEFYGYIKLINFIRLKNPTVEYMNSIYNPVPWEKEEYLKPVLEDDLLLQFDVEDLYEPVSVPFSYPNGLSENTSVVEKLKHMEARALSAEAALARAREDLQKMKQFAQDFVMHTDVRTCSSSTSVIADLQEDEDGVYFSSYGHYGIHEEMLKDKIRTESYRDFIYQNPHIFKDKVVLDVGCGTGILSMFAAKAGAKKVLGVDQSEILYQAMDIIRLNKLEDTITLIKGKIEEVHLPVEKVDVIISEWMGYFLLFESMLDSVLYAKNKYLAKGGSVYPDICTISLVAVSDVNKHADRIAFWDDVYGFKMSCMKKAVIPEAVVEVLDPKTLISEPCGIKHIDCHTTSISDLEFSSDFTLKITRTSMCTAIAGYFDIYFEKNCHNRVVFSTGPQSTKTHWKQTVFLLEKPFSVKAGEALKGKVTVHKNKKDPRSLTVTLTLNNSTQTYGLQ
Outline: (§2)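 AlphaLISA. Enzyme and substrate in 1x assay buffer, compound at 1% DMSO final. Enzyme preincubated with compound 15 min at room temperature, then substrate added. Reaction 60 min at room temperature, then bead mix added and incubated 60 min under subdued light before signal read.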

[4] = molecular target: Histone acetyltransferase KAT2A (Homo sapiens) (UniProt Q92830); assay: Inhibition of GCN5 (unknown origin) at 50 uM incubated for 15 mins followed by substrate addition measured after 60 mins by radioisotope assay
Sequence of Histone acetyltransferase KAT2A (Homo sapiens) (Q92830 2-837 limits assumed): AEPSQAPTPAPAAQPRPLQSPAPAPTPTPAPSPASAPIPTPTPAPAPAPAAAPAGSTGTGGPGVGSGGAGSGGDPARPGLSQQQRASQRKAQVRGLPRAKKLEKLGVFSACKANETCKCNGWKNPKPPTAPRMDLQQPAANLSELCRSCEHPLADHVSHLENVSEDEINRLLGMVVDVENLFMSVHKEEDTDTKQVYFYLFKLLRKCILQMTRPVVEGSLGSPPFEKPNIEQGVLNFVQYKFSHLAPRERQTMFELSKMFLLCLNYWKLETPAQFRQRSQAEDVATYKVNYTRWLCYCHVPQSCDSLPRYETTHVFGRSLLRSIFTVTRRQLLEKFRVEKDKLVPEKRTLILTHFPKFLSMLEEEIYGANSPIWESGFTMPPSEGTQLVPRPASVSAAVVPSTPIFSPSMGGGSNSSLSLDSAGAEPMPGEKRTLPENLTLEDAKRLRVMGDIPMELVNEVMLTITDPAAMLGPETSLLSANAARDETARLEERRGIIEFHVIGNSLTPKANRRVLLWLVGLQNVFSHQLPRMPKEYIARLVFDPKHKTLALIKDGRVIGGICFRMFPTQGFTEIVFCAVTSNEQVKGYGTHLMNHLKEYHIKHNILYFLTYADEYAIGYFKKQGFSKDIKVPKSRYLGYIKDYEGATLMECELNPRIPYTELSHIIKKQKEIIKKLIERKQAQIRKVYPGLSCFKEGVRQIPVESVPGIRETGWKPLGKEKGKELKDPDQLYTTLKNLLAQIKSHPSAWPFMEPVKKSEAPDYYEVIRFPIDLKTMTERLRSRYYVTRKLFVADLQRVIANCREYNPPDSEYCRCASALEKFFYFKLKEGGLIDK

MV4-11 [5] = assay: Downregulation of MEIS1 mRNA levels in human MV4-11 cells by qRT-PCR analysis; assay type: functional, cell-based; outline: as §1
[6] = molecular target: Protein arginine N-methyltransferase 1 (Homo sapiens) (UniProt Q99873); assay: Inhibition of PRMT1 in human MV411 cells assessed as reduction in H4R3me2a levels after 48 hrs by Western blot analysis; assay type: cell-based
Sequence of Protein arginine N-methyltransferase 1 (Homo sapiens) (Q99873 whole entry, looked up): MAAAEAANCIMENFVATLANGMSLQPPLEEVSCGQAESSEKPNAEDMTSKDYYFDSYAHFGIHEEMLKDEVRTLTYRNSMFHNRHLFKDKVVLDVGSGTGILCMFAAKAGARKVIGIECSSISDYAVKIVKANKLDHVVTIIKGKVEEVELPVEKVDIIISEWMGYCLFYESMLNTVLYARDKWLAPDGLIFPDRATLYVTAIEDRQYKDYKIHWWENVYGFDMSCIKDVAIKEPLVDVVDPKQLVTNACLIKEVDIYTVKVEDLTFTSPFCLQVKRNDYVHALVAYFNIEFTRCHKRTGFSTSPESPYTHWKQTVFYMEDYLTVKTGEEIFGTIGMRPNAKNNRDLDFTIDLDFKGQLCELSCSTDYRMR
Outline: (§3)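 MV4-11 cells treated with compound for 48 h. ADMA, SDMA and H4R3me2a read by western blot. Blots blocked in 5% nonfat milk in PBST, primary antibodies overnight at 4°C, HRP anti-rabbit secondary at 1:10000 for 1 h.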

U-937 = assay: Cytotoxicity against human U937 cells assessed as decrease in cell viability after 96 hrs by Cell-Titer Glo assay; assay type: functional, cell-based
Outline: (§4)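 Cells kept at 37°C, 5% CO2, exposed to compound or DMSO control for 96 h. Viability read by CellTiter-Glo luminescence after 2 min shaking to lyse and 10 min at room temperature. Triplicate wells, normalised to control cells. For long-term growth, log-phase seeding densities; cells counted and replated to the starting density with fresh compound on days 4 and 8.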

[7] = molecular target: T1, Protein arginine N-methyltransferase 1 (Rattus norvegicus, UniProt Q63009); assay: Inhibition of rat His-tagged PRMT1 (11 to 353 residues) expressed in Escherichia coli BL21(DE3) using biotinylated H4 peptide (1 to 21 residues) as substrate preincubated for 15 mins followed by substrate addition measured after 60 mins in presence of [3H]SAM by microbeta counting method
T1 sequence (Q63009 whole entry, the tested form may be a part): as the sequence (Q63009 whole entry, looked up, the tested form may be a part) above
Outline: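 Radiometric assay in modified Tris buffer. His6-rPRMT1(11–353) preincubated with compound 15 min at RT, then substrate and [3H]-SAM added. Reaction 60 min at RT, stopped with cold stop solution, transferred to Flashplate for 60 min, washed with water/0.1% Tween-20, counted on Microbeta. IC50 from curve fit.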

MV4-11 [8] = assay: Induction of apoptosis in human MV4-11 cells after 96 hrs by annexin V-FITC/propidium iodide staining-based flow cytometric method; assay type: functional, cell-based
Outline: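 MV4-11 cells in 6-well plates with compound or DMSO control, harvested at 96 h. Stained with an Annexin V-FITC apoptosis detection kit and analysed by flow cytometry. Mean ± SD of three replicates.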

[9] = molecular target: DNA (cytosine-5)-methyltransferase 1 (Homo sapiens) (UniProt P26358); assay: Inhibition of DNMT1 (unknown origin) at 100 uM incubated for 15 mins followed by substrate addition measured after 60 mins by radioisotope assay
Sequence of DNA (cytosine-5)-methyltransferase 1 (Homo sapiens) (P26358 whole entry): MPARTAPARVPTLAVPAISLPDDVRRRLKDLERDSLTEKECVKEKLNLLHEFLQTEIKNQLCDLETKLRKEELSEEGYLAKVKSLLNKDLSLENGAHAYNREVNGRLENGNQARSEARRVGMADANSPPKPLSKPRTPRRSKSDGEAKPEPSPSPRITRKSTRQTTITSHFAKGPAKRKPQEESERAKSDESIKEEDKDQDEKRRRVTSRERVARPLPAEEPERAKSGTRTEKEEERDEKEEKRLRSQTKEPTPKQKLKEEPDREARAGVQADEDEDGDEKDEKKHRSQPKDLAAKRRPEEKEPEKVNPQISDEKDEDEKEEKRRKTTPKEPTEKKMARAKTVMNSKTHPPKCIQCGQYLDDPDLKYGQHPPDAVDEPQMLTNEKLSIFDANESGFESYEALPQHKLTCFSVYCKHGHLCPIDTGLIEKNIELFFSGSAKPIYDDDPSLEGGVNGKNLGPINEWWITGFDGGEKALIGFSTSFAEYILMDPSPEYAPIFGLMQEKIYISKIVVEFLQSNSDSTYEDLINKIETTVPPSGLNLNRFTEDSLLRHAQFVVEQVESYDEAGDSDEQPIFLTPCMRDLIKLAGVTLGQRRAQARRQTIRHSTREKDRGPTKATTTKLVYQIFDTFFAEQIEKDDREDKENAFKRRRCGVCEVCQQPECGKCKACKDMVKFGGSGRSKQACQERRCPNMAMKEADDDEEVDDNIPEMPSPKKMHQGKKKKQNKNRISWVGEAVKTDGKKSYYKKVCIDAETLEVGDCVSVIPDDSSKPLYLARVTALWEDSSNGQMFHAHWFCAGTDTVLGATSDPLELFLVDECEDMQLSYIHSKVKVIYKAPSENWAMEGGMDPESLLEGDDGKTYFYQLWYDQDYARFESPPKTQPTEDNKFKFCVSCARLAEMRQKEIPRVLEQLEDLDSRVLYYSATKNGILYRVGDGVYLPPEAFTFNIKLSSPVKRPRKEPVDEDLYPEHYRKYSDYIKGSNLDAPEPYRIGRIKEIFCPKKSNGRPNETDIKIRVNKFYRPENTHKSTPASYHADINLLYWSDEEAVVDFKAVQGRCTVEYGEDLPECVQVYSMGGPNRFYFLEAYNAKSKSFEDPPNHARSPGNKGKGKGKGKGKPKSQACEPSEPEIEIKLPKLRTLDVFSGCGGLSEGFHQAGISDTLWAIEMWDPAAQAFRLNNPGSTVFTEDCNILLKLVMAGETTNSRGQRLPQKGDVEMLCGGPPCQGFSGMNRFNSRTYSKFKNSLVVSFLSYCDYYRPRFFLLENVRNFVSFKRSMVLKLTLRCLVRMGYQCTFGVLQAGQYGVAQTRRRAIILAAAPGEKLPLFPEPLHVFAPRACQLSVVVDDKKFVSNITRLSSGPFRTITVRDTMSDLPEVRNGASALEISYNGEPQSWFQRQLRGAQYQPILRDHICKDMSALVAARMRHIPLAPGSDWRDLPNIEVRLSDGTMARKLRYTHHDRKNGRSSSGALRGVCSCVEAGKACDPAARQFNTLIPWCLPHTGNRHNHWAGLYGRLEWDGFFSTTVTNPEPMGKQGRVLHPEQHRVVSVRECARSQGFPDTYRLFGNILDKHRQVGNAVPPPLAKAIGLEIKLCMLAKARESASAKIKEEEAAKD

KOPN-8 = assay: Cytotoxicity against human KOPN8 cells assessed as decrease in cell viability after 96 hrs by Cell-Titer Glo assay; assay type: functional, cell-based; outline: as §4
RCH-ACV = assay: Cytotoxicity against human RCH-ACV cells assessed as decrease in cell viability after 96 hrs by Cell-Titer Glo assay; assay type: functional, cell-based; outline: as §4
[10] = Cytotoxicity against human HUV-EC-C cells assessed as decrease in cell viability at 6.25 to 25 uM after 96 hrs by Cell-Titer Glo assay; assay type: cell-based
Outline: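 Normal HUV-EC-C, MRC-5 and RCTEC cells at 37°C, 5% CO2, given compound or DMSO control for 96 h. Viability by CellTiter-Glo luminescence after 2 min shaking and 10 min at room temperature. Triplicate wells, normalised to control cells.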

[11] = molecular target: N-lysine methyltransferase SMYD2 (Homo sapiens) (UniProt Q9NRG4); assay: Inhibition of SMYD2 (unknown origin) at 50 uM incubated for 15 mins followed by substrate addition measured after 240 mins by AlphaLisa method
Outline: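 SMYD2 AlphaLISA at 50 and 100 µM compound, 1% DMSO final. Enzyme preincubated 15 min at RT, then substrate added and reacted 240 min at RT. Bead mix added and incubated 60 min at RT in subdued light before reading.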

[12] = molecular target: Protein arginine N-methyltransferase 1 (Rattus norvegicus) (UniProt Q63009); assay: Binding affinity to rat His-tagged PRMT1 (11 to 353 residues) expressed in Escherichia coli BL21(DE3) at 200 uM by STD-NMR spectroscopic method
Outline: (§5)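 Rat PRMT1 (11–353), N-His6, expressed in E. coli BL21(DE3) with 0.4 mM IPTG at 16°C. Purified by Ni affinity and Superdex200. NMR used 5 µM PRMT1 in phosphate buffer pH 7.4 (20 mM NaH2PO4, 20 mM Na2HPO4, 100 mM NaCl) in D2O. Ligand at 200 µM in 5% DMSO-d6. CPMG run with 5, 2 and 1 µM PRMT1, plus STD.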

[13] = molecular target: Protein arginine N-methyltransferase 1 (Rattus norvegicus) (UniProt Q63009); assay: Binding affinity to rat His-tagged PRMT1 (11 to 353 residues) expressed in Escherichia coli BL21(DE3) at 200 uM by 1D 1H CPMG-NMR spectroscopic method; outline: as §5
[14] = molecular target: T1, Protein arginine N-methyltransferase 1; assay: Inhibition of rat His-tagged PRMT1 (11 to 353 residues) expressed in Escherichia coli BL21(DE3) incubated for 15 mins followed by substrate addition measured after 60 mins by AlphaLisa method
Outline: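 AlphaLISA IC50 run. Compound dispensed to 1% DMSO final, enzyme in 1x assay buffer preincubated 15 min at room temperature. Substrate added and reacted 60 min at RT, then AlphaLISA bead mix added for 60 min at RT in subdued light. IC50 taken from the dose-response fit.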

[15] = molecular target: Protein arginine N-methyltransferase 1 (Homo sapiens) (UniProt Q99873); assay: Inhibition of PRMT1 in human MV411 cells assessed as reduction in ADMA levels after 48 hrs by Western blot analysis; assay type: cell-based; outline: as §3
[16] = molecular target: Histone-lysine N-methyltransferase PRDM9 (Homo sapiens) (UniProt Q9NQV7); assay: Inhibition of PRDM9 (unknown origin) at 50 uM incubated for 15 mins followed by substrate addition measured after 60 mins by AlphaLisa method; outline: as §2
Sequence of Histone-lysine N-methyltransferase PRDM9 (Homo sapiens) (Q9NQV7 whole entry): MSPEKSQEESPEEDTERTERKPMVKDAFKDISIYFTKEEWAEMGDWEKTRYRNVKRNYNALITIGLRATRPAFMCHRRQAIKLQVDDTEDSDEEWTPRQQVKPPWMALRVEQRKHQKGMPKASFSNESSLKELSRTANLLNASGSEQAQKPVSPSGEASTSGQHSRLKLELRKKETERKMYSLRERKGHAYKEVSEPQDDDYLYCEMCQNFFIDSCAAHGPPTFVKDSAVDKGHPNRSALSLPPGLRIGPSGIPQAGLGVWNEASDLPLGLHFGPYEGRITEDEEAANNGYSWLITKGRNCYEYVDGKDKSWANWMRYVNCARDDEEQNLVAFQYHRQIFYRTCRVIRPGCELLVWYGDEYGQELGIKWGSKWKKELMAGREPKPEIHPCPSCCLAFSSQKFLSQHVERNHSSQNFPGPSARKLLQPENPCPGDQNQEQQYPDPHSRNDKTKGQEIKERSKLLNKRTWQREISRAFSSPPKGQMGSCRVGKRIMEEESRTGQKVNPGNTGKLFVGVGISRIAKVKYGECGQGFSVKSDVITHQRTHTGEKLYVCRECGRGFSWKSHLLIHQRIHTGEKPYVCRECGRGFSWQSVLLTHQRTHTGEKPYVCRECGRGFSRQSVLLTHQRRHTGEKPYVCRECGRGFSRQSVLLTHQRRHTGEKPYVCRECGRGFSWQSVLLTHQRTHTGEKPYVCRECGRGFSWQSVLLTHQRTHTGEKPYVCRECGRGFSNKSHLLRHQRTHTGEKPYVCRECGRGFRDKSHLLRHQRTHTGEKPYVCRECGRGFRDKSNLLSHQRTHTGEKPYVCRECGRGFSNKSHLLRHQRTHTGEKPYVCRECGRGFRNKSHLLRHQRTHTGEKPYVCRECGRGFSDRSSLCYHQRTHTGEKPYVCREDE

With `CN(CCN)Cc1ccccc1Sc1ccccc1Cl` the Activity (MV4-11 [1]) was “Dose-dependent effect”, the inhibition [2] was “Active” and the IC50 [3] was 22 nM. For the same compound, the inhibition [4] was “Active”, the Activity (MV4-11 [5]) was “Dose-dependent effect” and the inhibition [6] was “Dose-dependent effect”. For the same compound, the Activity (U-937) was “Dose-dependent effect”, the IC50 [7] was 5.3 nM and the Activity (MV4-11 [8]) was “Dose-dependent effect”. The inhibition [9] was “Active”, the Activity (KOPN-8) was “Dose-dependent effect” and the Activity (RCH-ACV) was “Dose-dependent effect”. The Activity [10] was “Non-Toxic”, the inhibition [11] was “Active” and the Activity [12] was “Active”. For the same compound, the Activity [13] was “Active”, the IC50 [14] was 1.1 nM and the inhibition [15] was “Dose-dependent effect”. For the same compound, the inhibition [16] was “Active”.
